Data reported in ChEMBL document CHEMBL1122384, “Synthesis and evaluation of 24-(isopropyl[75Se]seleno)chol-5-en-3 beta-ol” (J Med Chem, 1983).

Key:
Homo sapiens [1] = organism: Homo sapiens; experiment: Adsorbed radiation dose value was calculated to human adrenals; format: functional, Adrenal gland
In short: (§1)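 Human absorbed radiation dose estimated by the standard MIRD method from rat tissue distribution (% dose/g, 1 h–21 days) and excretion data. Excretion came from three individually caged female rats, with urine and feces collected daily over 21 days.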

Homo sapiens [2] = organism: Homo sapiens; experiment: Adsorbed radiation dose value was calculated to human kidney; format: functional; in short: as §1
Homo sapiens [3] = organism: Homo sapiens; experiment: Adsorbed radiation dose value was calculated to human liver; format: functional; in short: as §1
Homo sapiens [4] = organism: Homo sapiens; experiment: Adsorbed radiation dose value was calculated to human lungs; format: functional; in short: as §1
Homo sapiens [5] = organism: Homo sapiens; experiment: Adsorbed radiation dose value was calculated to human ovaries; format: functional, Female gonad; in short: as §1
Homo sapiens [6] = organism: Homo sapiens; experiment: Adsorbed radiation dose value was calculated to human pancreas; format: functional; in short: as §1
Homo sapiens [7] = organism: Homo sapiens; experiment: Adsorbed radiation dose value was calculated to human spleen; format: functional; in short: as §1
Homo sapiens [8] = organism: Homo sapiens; experiment: Adsorbed radiation dose value was calculated to human total body; format: functional; in short: as §1
Rattus norvegicus [9] = experiment: Tested for distribution of radioactivity in female rat tissue at 14d ay after intravenous administration in blood; format: ADME, organism-based; details: in vivo
In short: (§2)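 Female Fischer 344 rats (160–180 g), food and water ad libitum, received 5–10 μCi i.v. via lateral tail vein (1 mL Tween 80–EtOH–saline) under light Et₂O anesthesia. At each time they were anesthetized and decapitated, and organs were rinsed in saline, blotted, weighed and gamma counted. Values are % dose/g, mean and range of 3 rats.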

Rattus norvegicus [10] = experiment: Tested for distribution of radioactivity in female rat tissue at 14d ay after intravenous administration in kidney; format: ADME, organism-based; details: in vivo; in short: as §2
Rattus norvegicus [11] = experiment: Tested for distribution of radioactivity in female rat tissue at 14d ay after intravenous administration in liver; format: ADME, organism-based; details: in vivo; in short: as §2
Rattus norvegicus [12] = experiment: Tested for distribution of radioactivity in female rat tissue at 14d ay after intravenous administration in ovaries; format: ADME, organism-based; details: in vivo; in short: as §2
Rattus norvegicus [13] = experiment: Tested for distribution of radioactivity in female rat tissue at 18 hr after intravenous administration in adrenal; format: ADME, organism-based; details: in vivo; in short: as §2
Rattus norvegicus [14] = experiment: Tested for distribution of radioactivity in female rat tissue at 18 hr after intravenous administration in blood; format: ADME, organism-based; details: in vivo; in short: as §2
Rattus norvegicus [15] = experiment: Tested for distribution of radioactivity in female rat tissue at 18 hr after intravenous administration in kidney; format: ADME, organism-based; details: in vivo; in short: as §2
Rattus norvegicus [16] = experiment: Tested for distribution of radioactivity in female rat tissue at 3 day after intravenous administration in liver; format: ADME, organism-based; details: in vivo, 72 h; in short: as §2
Rattus norvegicus [17] = experiment: Tested for distribution of radioactivity in female rat tissue at 3 day after intravenous administration in ovaries; format: ADME, organism-based; details: in vivo, 72 h; in short: as §2
Rattus norvegicus [18] = experiment: Tested for distribution of radioactivity in female rat tissue at 6 hr after intravenous administration in adrenal; format: ADME, organism-based; details: in vivo; in short: as §2
Rattus norvegicus [19] = experiment: Tested for distribution of radioactivity in female rat tissue at 6 hr after intravenous administration in blood; format: ADME, organism-based; details: in vivo; in short: as §2
Rattus norvegicus [20] = experiment: Tested for distribution of radioactivity in female rat tissue at 6 hr after intravenous administration in kidney; format: ADME, organism-based; details: in vivo; in short: as §2
Rattus norvegicus [21] = experiment: Tested for distribution of radioactivity in female rat tissue at 6 hr after intravenous administration in liver; format: ADME, organism-based; details: in vivo; in short: as §2
Rattus norvegicus [22] = experiment: Tested for distribution of radioactivity in female rat tissue at 7 day after intravenous administration in adrenal; format: ADME, organism-based; details: in vivo, 168 h
In short: (§3)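 Female Fischer 344 rats (160–180 g), food and water ad libitum. Se-75-labeled steroid dissolved in EtOH, formulated in Tween 80–EtOH–saline; 5–10 μCi in 1 mL injected into a lateral tail vein under light Et₂O anesthesia. At each time point, 3 rats killed by decapitation under Et₂O. Organs rinsed with saline, blotted, weighed and gamma counted. Values are % dose/g, mean and range.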

Rattus norvegicus [23] = experiment: Tested for distribution of radioactivity in female rat tissue at 7 day after intravenous administration in blood; format: ADME, organism-based; details: in vivo, 168 h; in short: as §3
Rattus norvegicus [24] = experiment: Tested for distribution of radioactivity in female rat tissue at 7 day after intravenous administration in kidney; format: ADME, organism-based; details: in vivo, 168 h; in short: as §3
Rattus norvegicus [25] = experiment: Tested for distribution of radioactivity in female rat tissue at 7 day after intravenous administration in liver; format: ADME, organism-based; details: in vivo, 168 h; in short: as §3
Rattus norvegicus [26] = experiment: Tested for distribution of radioactivity in female rat tissue at 7 day after intravenous administration in ovaries; format: ADME, organism-based; details: in vivo, 168 h; in short: as §3
Rattus norvegicus [27] = experiment: Tested for distribution of radioactivity in female rat tissue at 18 hr after intravenous administration in ovaries; format: ADME, organism-based; details: in vivo; in short: as §2
Rattus norvegicus [28] = experiment: Tested for distribution of radioactivity in female rat tissue at 1 hr after intravenous administration in adrenal; format: ADME, organism-based; details: in vivo; in short: as §2

Q: How did the Dose (Homo sapiens [1]) turn out when `CC(C)[Se]CCC[C@H](C)[C@H]1CC[C@H]2[C@@H]3CC=C4C[C@@H](O)CC[C@]4(C)[C@H]3CC[C@]12C` was run?
A: 30 rd mCi-1

Q: What about the Dose (Homo sapiens [2]) of the same molecule?
A: 3.8 rd mCi-1

Q: And the Dose (Homo sapiens [3])?
A: 3.7 rd mCi-1

Q: And the Dose (Homo sapiens [4])?
A: 3.2 rd mCi-1

Q: What about the Dose (Homo sapiens [5]) of the same molecule?
A: 5.9 rd mCi-1

Q: What about the Dose (Homo sapiens [6]) of the same molecule?
A: 3.4 rd mCi-1

Q: And the Dose (Homo sapiens [7])?
A: 3.4 rd mCi-1

Q: What about the Dose (Homo sapiens [8]) of the same molecule?
A: 1.8 rd mCi-1

Q: What about the Dose/g (Rattus norvegicus [9]) of the same molecule?
A: 0.16%

Q: What about the Dose/g (Rattus norvegicus [10]) of the same molecule?
A: 0.91%

Q: And the Dose/g (Rattus norvegicus [11])?
A: 0.5%

Q: And the Dose/g (Rattus norvegicus [12])?
A: 2.83%

Q: What about the Dose/g (Rattus norvegicus [13]) of the same molecule?
A: 42.97%

Q: What about the Dose/g (Rattus norvegicus [14]) of the same molecule?
A: 1%

Q: And the Dose/g (Rattus norvegicus [15])?
A: 1.87%

Q: And the Dose/g (Rattus norvegicus [16])?
A: 0.99%

Q: And the Dose/g (Rattus norvegicus [17])?
A: 3.81%

Q: And the Dose/g (Rattus norvegicus [18])?
A: 35.61%

Q: And the Dose/g (Rattus norvegicus [19])?
A: 2.08%

Q: And the Dose/g (Rattus norvegicus [20])?
A: 1.69%

Q: What about the Dose/g (Rattus norvegicus [21]) of the same molecule?
A: 4.93%

Q: And the Dose/g (Rattus norvegicus [22])?
A: 29.5%

Q: What about the Dose/g (Rattus norvegicus [23]) of the same molecule?
A: 0.26%

Q: What about the Dose/g (Rattus norvegicus [24]) of the same molecule?
A: 1.34%

Q: And the Dose/g (Rattus norvegicus [25])?
A: 0.68%

Q: And the Dose/g (Rattus norvegicus [26])?
A: 3.82%

Q: What about the Dose/g (Rattus norvegicus [27]) of the same molecule?
A: 6.12%

Q: What about the Dose/g (Rattus norvegicus [28]) of the same molecule?
A: 15.65%
